Values joined by “and” are separate entries in the source; they are usually repeats but may differ in a detail not shown here. Equal entries are not always repeated. *1 amine or outer side, *2 acyl side, *3 side chain or, on linkers, in order; H or OH if unused. Where a SMILES comes first, the peptide text is derived from it. Bridges are numbered along the chain shown (N, C = ends). Roman numbers before positions name the chains, in order. [ ]: non-standard residue; d: D form. Hexamethylenediamine = C(CCCN[*:2])CCN[*:1]; Dip = N[C@H](C(=O)O)C(c1ccccc1)c1ccccc1; Chg = N[C@H](C(=O)O)C1CCCCC1; NMeA = CN[C@@H](C)C(=O)O
Test system: HEK-293T
Assay: Multiplex assay against HEK293T
Assay type: toxicity, cell-based
Conditions: human, number of replicates 2
Outline: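 Compound was added to live cells that had been stained at seeding with Hoechst33342, BioTracker Green Microtubule Cytoskeleton Dye, MitoTracker Red and Annexin V Alexa Fluor 680, and imaging followed on a CQ1 microscope at 37°C and 5% CO2. CellPathfinder machine-learning gating divided cells into Hoechst high-intensity objects or normal cells, normal cells into healthy, pyknosed or fragmented nuclei, and pyknosed cells into mitotic or apoptotic. Tubulin, mitochondrial-mass and membrane-permeability phenotypes are per cents of healthy-nucleus cells.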

[1] = 12 h, 1 µM, compound concentration 1 uM
[2] = 12 h, 10 µM, compound concentration 10 uM
[3] = 24 h, 1 µM, compound concentration 1 uM
[4] = 24 h, 10 µM, compound concentration 10 uM
[5] = 48 h, 1 µM, compound concentration 1 uM
[6] = 48 h, 10 µM, compound concentration 10 uM

CN[C@@H](C)C(=O)N[C@H](C(=O)N1CCC[C@H]1C(=O)N[C@H](C(=O)NCCCCCCNC(=O)[C@@H](NC(=O)[C@@H]1CCCN1C(=O)[C@@H](NC(=O)[C@H](C)NC)C1CCCCC1)C(c1ccccc1)c1ccccc1)C(c1ccccc1)c1ccccc1)C1CCCCC1 (I: H-[NMeA][Chg]P[Dip] / II: H-[NMeA][Chg]P[Dip]; linker I:C-II:C via Hexamethylenediamine)
Population Apoptotic (%) [1]: 45% and 56%
Population Fragmented Nuclei (%) [1]: 3% and 1%
Population Healthy Nuclei (%) [1]: 85%
Population Hoechst High Intensity Objects (%) [1]: 7% and 5%
Population Membrane Permeable-Phenotype (%) [1]: 2%
Population Mitochondria Different-Phenotype (%) [1]: 27% and 23%
Population Mitotic Cells (%) [1]: 54% and 43%
Population Normal (%) [1]: 92% and 94%
Population Pyknosed Nuclei (%) [1]: 10% and 13%
Population Tubulin-Different-Phenotype (%) [1]: 59% and 58%
Total Cell Count [1]: 599 and 505
Population Apoptotic (%) [2]: 83% and 76%
Population Fragmented Nuclei (%) [2]: 4% and 2%
Population Healthy Nuclei (%) [2]: 75% and 79%
Population Hoechst High Intensity Objects (%) [2]: 12% and 5%
Population Membrane Permeable-Phenotype (%) [2]: 3% and 0%
Population Mitochondria Different-Phenotype (%) [2]: 76%
Population Mitotic Cells (%) [2]: 16% and 23%
Population Normal (%) [2]: 87% and 94%
Population Pyknosed Nuclei (%) [2]: 20% and 17%
Population Tubulin-Different-Phenotype (%) [2]: 96% and 98%
Total Cell Count [2]: 501 and 525
Population Apoptotic (%) [3]: 43% and 54%
Population Fragmented Nuclei (%) [3]: 5% and 3%
Population Healthy Nuclei (%) [3]: 87%
Population Hoechst High Intensity Objects (%) [3]: 6% and 7%
Population Membrane Permeable-Phenotype (%) [3]: 2% and 1%
Population Mitochondria Different-Phenotype (%) [3]: 16% and 20%
Population Mitotic Cells (%) [3]: 56% and 45%
Population Normal (%) [3]: 93%
Population Pyknosed Nuclei (%) [3]: 7% and 8%
Population Tubulin-Different-Phenotype (%) [3]: 40% and 44%
Total Cell Count [3]: 944 and 671
Population Apoptotic (%) [4]: 79% and 67%
Population Fragmented Nuclei (%) [4]: 7% and 4%
Population Healthy Nuclei (%) [4]: 66% and 80%
Population Hoechst High Intensity Objects (%) [4]: 12% and 7%
Population Membrane Permeable-Phenotype (%) [4]: 1% and 0%
Population Mitochondria Different-Phenotype (%) [4]: 85% and 82%
Population Mitotic Cells (%) [4]: 20% and 32%
Population Normal (%) [4]: 87% and 92%
Population Pyknosed Nuclei (%) [4]: 26% and 15%
Population Tubulin-Different-Phenotype (%) [4]: 92% and 95%
Total Cell Count [4]: 463 and 559
Population Apoptotic (%) [5]: 19% and 25%
Population Fragmented Nuclei (%) [5]: 9% and 7%
Population Healthy Nuclei (%) [5]: 86% and 87%
Population Hoechst High Intensity Objects (%) [5]: 6% and 8%
Population Membrane Permeable-Phenotype (%) [5]: 3% and 0%
Population Mitochondria Different-Phenotype (%) [5]: 2% and 5%
Population Mitotic Cells (%) [5]: 80% and 74%
Population Normal (%) [5]: 93% and 91%
Population Pyknosed Nuclei (%) [5]: 3% and 5%
Population Tubulin-Different-Phenotype (%) [5]: 18% and 25%
Total Cell Count [5]: 2232 and 1305
Population Apoptotic (%) [6]: 80% and 75%
Population Fragmented Nuclei (%) [6]: 9% and 7%
Population Healthy Nuclei (%) [6]: 72% and 74%
Population Hoechst High Intensity Objects (%) [6]: 9% and 10%
Population Membrane Permeable-Phenotype (%) [6]: 4% and 2%
Population Mitochondria Different-Phenotype (%) [6]: 53% and 56%
Population Mitotic Cells (%) [6]: 19% and 24%
Population Normal (%) [6]: 90% and 89%
Population Pyknosed Nuclei (%) [6]: 18% and 17%
Population Tubulin-Different-Phenotype (%) [6]: 82% and 84%
Total Cell Count [6]: 653 and 709

CCN1C(=O)N(c2c(F)c(OC)cc(OC)c2F)Cc2cnc3[nH]c(CN4CCOCC4)cc3c21 [PEMIGATINIB]
Population Apoptotic (%) [1]: 58% and 63%
Population Fragmented Nuclei (%) [1]: 3%
Population Healthy Nuclei (%) [1]: 82% and 83%
Population Hoechst High Intensity Objects (%) [1]: 7% and 9%
Population Membrane Permeable-Phenotype (%) [1]: 3% and 0%
Population Mitochondria Different-Phenotype (%) [1]: 15% and 20%
Population Mitotic Cells (%) [1]: 41% and 36%
Population Normal (%) [1]: 92% and 90%
Population Pyknosed Nuclei (%) [1]: 13%
Population Tubulin-Different-Phenotype (%) [1]: 51% and 60%
Total Cell Count [1]: 617 and 677
Population Apoptotic (%) [2]: 64% and 53%
Population Fragmented Nuclei (%) [2]: 4% and 2%
Population Healthy Nuclei (%) [2]: 83% and 87%
Population Hoechst High Intensity Objects (%) [2]: 12% and 8%
Population Membrane Permeable-Phenotype (%) [2]: 2%
Population Mitochondria Different-Phenotype (%) [2]: 31% and 18%
Population Mitotic Cells (%) [2]: 35% and 46%
Population Normal (%) [2]: 87% and 91%
Population Pyknosed Nuclei (%) [2]: 11% and 9%
Population Tubulin-Different-Phenotype (%) [2]: 77% and 68%
Total Cell Count [2]: 550 and 620
Population Apoptotic (%) [3]: 41% and 56%
Population Fragmented Nuclei (%) [3]: 8% and 7%
Population Healthy Nuclei (%) [3]: 82% and 83%
Population Hoechst High Intensity Objects (%) [3]: 7% and 8%
Population Membrane Permeable-Phenotype (%) [3]: 3% and 1%
Population Mitochondria Different-Phenotype (%) [3]: 7% and 5%
Population Mitotic Cells (%) [3]: 58% and 43%
Population Normal (%) [3]: 92% and 91%
Population Pyknosed Nuclei (%) [3]: 9%
Population Tubulin-Different-Phenotype (%) [3]: 29% and 30%
Total Cell Count [3]: 1042 and 1171
Population Apoptotic (%) [4]: 52% and 58%
Population Fragmented Nuclei (%) [4]: 4% and 5%
Population Healthy Nuclei (%) [4]: 86% and 89%
Population Hoechst High Intensity Objects (%) [4]: 12% and 11%
Population Membrane Permeable-Phenotype (%) [4]: 1%
Population Mitochondria Different-Phenotype (%) [4]: 19% and 16%
Population Mitotic Cells (%) [4]: 47% and 41%
Population Normal (%) [4]: 87% and 88%
Population Pyknosed Nuclei (%) [4]: 8% and 4%
Population Tubulin-Different-Phenotype (%) [4]: 71% and 61%
Total Cell Count [4]: 678 and 726
Population Apoptotic (%) [5]: 17%
Population Fragmented Nuclei (%) [5]: 14% and 12%
Population Healthy Nuclei (%) [5]: 83% and 84%
Population Hoechst High Intensity Objects (%) [5]: 7% and 9%
Population Membrane Permeable-Phenotype (%) [5]: 6% and 2%
Population Mitochondria Different-Phenotype (%) [5]: 0%
Population Mitotic Cells (%) [5]: 82%
Population Normal (%) [5]: 92% and 90%
Population Pyknosed Nuclei (%) [5]: 2% and 3%
Population Tubulin-Different-Phenotype (%) [5]: 10% and 18%
Total Cell Count [5]: 2805 and 2683
Population Apoptotic (%) [6]: 33% and 24%
Population Fragmented Nuclei (%) [6]: 9% and 10%
Population Healthy Nuclei (%) [6]: 87% and 86%
Population Hoechst High Intensity Objects (%) [6]: 13% and 12%
Population Membrane Permeable-Phenotype (%) [6]: 3% and 4%
Population Mitochondria Different-Phenotype (%) [6]: 2% and 4%
Population Mitotic Cells (%) [6]: 66% and 75%
Population Normal (%) [6]: 86% and 87%
Population Pyknosed Nuclei (%) [6]: 3%
Population Tubulin-Different-Phenotype (%) [6]: 55%
Total Cell Count [6]: 1120 and 944

CC(=O)O[C@H]1C(=O)[C@@]2(C)[C@H]([C@H](OC(=O)c3ccccc3)[C@]3(O)C[C@H](OC(=O)[C@H](O)[C@@H](NC(=O)c4ccccc4)c4ccccc4)C(C)=C1C3(C)C)[C@]1(OC(C)=O)CO[C@@H]1C[C@@H]2O [PACLITAXEL]
Population Apoptotic (%) [2]: 60% and 50% and 49% and 45%
Population Fragmented Nuclei (%) [2]: 3% and 1% and 2%
Population Healthy Nuclei (%) [2]: 74% and 80% and 77%
Population Hoechst High Intensity Objects (%) [2]: 6% and 9% and 5% and 7%
Population Membrane Permeable-Phenotype (%) [2]: 0%
Population Mitochondria Different-Phenotype (%) [2]: 48% and 39% and 43% and 50%
Population Mitotic Cells (%) [2]: 39% and 49% and 50% and 54%
Population Normal (%) [2]: 93% and 90% and 94% and 92%
Population Pyknosed Nuclei (%) [2]: 22% and 17% and 20%
Population Tubulin-Different-Phenotype (%) [2]: 52% and 56% and 58% and 57%
Total Cell Count [2]: 418 and 518 and 523 and 401
Population Apoptotic (%) [4]: 65% and 51% and 71% and 68%
Population Fragmented Nuclei (%) [4]: 3% and 4% and 2%
Population Healthy Nuclei (%) [4]: 81% and 82% and 77%
Population Hoechst High Intensity Objects (%) [4]: 9% and 12% and 10% and 8%
Population Membrane Permeable-Phenotype (%) [4]: 0%
Population Mitochondria Different-Phenotype (%) [4]: 45% and 43% and 58%
Population Mitotic Cells (%) [4]: 35% and 48% and 28% and 31%
Population Normal (%) [4]: 90% and 87% and 89% and 91%
Population Pyknosed Nuclei (%) [4]: 15% and 14% and 18%
Population Tubulin-Different-Phenotype (%) [4]: 56% and 47%
Total Cell Count [4]: 442 and 490 and 384 and 517
Population Apoptotic (%) [6]: 71% and 81% and 64% and 73%
Population Fragmented Nuclei (%) [6]: 3% and 2% and 4%
Population Healthy Nuclei (%) [6]: 88% and 89% and 84% and 83%
Population Hoechst High Intensity Objects (%) [6]: 11% and 9%
Population Membrane Permeable-Phenotype (%) [6]: 0%
Population Mitochondria Different-Phenotype (%) [6]: 44% and 41% and 50%
Population Mitotic Cells (%) [6]: 28% and 18% and 35% and 26%
Population Normal (%) [6]: 88% and 90%
Population Pyknosed Nuclei (%) [6]: 7% and 10% and 13%
Population Tubulin-Different-Phenotype (%) [6]: 59% and 58% and 62%
Total Cell Count [6]: 478 and 469 and 500 and 350

Source: ChEMBL document CHEMBL5303300, “EUbOPEN Chemogenomics Library - Multiplex” (2023)
